Our source for the IC50 and Ki values is ChEMBL document CHEMBL1131440, “Synthesis and potent antifolate activity and cytotoxicity of B-ring deaza analogues of the nonpolyglutamatable dihydrofolate reductase inhibitor Nalpha-(4-amino-4-deoxypteroyl)-Ndelta-hemiphthaloyl- L-ornithine (PT523)” (J Med Chem, 1998).

In one test the test system is 786-0. Briefly: Compound was evaluated for in vitro activity against 786-0 kidney cell lines (Human tumor cells ). The test is classed as functional, cell-based. The method in brief:
(§1)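 NCI Developmental Therapeutics Program human tumor cell panel; drug exposure in 96-well plates for the last 48 h of a 72-h incubation, then cells stained for total protein with sulforhodamine B per the standard NCI protocol. Data supplied by NCI.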

A further test has as its system A498. Briefly: Compound was evaluated for in vitro activity against A498 kidney cell lines (Human tumor cells ). It counts as functional, cell-based. In a few lines:
as §1

Another test deals with ACHN. Kind of test: Compound was evaluated for in vitro activity against ACHN kidney cell lines (Human tumor cells ). It counts as functional, cell-based. The method in brief:
as §1

In another test the test system is A549. Kind of test: Compound was evaluated for in vitro activity against A549/ATCC lung cancer cell lines (Human tumor cells ).
The subject of the next test is BT-549. Briefly: Compound was evaluated for in vitro activity against BT-549 breast cancer cell lines (Human tumor cells ). It counts as functional, cell-based. In a few lines:
as §1

A further test has as its system CCRF-CEM. Kind of test: Compound was evaluated for in vitro activity against CCRF-CEM leukemia cell lines (Human tumor cells ). The test is classed as functional, cell-based. The method in brief:
as §1

Another test addresses T1, Dihydrofolate reductase (Homo sapiens, UniProt P00374).
T1 sequence (P00374 whole entry): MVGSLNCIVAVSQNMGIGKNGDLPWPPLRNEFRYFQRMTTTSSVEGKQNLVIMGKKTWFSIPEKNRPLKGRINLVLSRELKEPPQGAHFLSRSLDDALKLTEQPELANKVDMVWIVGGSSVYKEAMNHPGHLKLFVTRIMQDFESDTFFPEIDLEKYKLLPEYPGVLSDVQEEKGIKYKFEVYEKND
Kind of test: Compound was evaluated for the inhibition of Dihydrofolate reductase at concentration ranged from 0.15-0.50 uM.

The test system of another test is HCT-15. Kind of test: Compound was evaluated for in vitro activity against HCT-15 Colon cell lines (Human tumor cells ). It counts as functional, cell-based. In a few lines:
as §1

The test system of a further test is HCT-116. Kind of test: Compound was evaluated for in vitro activity against HCT116 Colon cell lines (Human tumor cells ). It counts as functional, cell-based. In a few lines:
as §1

The next test concerns HOP-92. Kind of test: Compound was evaluated for in vitro activity against HOP-92 lung cancer cell lines (Human tumor cells ). The test is classed as functional, cell-based. The method in brief: as §1
The subject of a further test is HCC 2998. Kind of test: Compound was evaluated for in vitro activity against HCC2998 Colon cell lines (Human tumor cells ). The test is classed as functional, cell-based. The method in brief: as §1
The test system of a further test is HL-60. Kind of test: Compound was evaluated for in vitro activity against HL-60(TB) leukemia cell lines (Human tumor cells ). The test is classed as functional, cell-based. The method in brief: as §1
For another test, the system named is Hs-578T. Briefly: Compound was evaluated for in vitro activity against Hs 578.T breast cancer cell lines (Human tumor cells ). It counts as functional, cell-based. The method in brief:
as §1

A further test has as its system KM12. Briefly: Compound was evaluated for in vitro activity against KM-12 Colon cell lines (Human tumor cells ). The test is classed as functional, cell-based. In a few lines:
as §1

The test system of the next test is K562. Briefly: Compound was evaluated for in vitro activity against K562 leukemia cell lines (Human tumor cells ). It counts as functional, cell-based. In a few lines:
as §1

Another test relates to IGROV-1. Briefly: Compound was evaluated for in vitro activity against IGROV1 Ovary cell lines (Human tumor cells ). The test is classed as functional, cell-based. The method in brief: as §1
Another test relates to M14. Kind of test: Compound was evaluated for in vitro activity against M14 Melanoma cell lines (Human tumor cells ). The test is classed as functional, cell-based. The method in brief:
as §1

A further test concerns LOX IMVI. Kind of test: Compound was evaluated for in vitro activity against LOXIMV1 Melanoma cell lines (Human tumor cells ). It counts as functional, cell-based. The method in brief: (§2)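 Total protein then stained with sulforhodamine B following the standard NCI protocol. Data supplied by the NCI Developmental Therapeutics Program.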
Another test deals with MDA-MB-435. Briefly: Compound was evaluated for in vitro activity against MDA-MB-435 breast cancer cell lines (Human tumor cells ). It counts as functional, cell-based. In a few lines: as §1
A further test deals with NCI-H460. Kind of test: Compound was evaluated for in vitro activity against NCI-H460 lung cancer cell lines (Human tumor cells ). The test is classed as functional, cell-based. In a few lines:
as §1

In another test the test system is NCI-H226. Briefly: Compound was evaluated for in vitro activity against NCI-H226 lung cancer cell lines (Human tumor cells ). The test is classed as functional, cell-based. In a few lines:
as §1

A further test concerns OVCAR-3. Briefly: Compound was evaluated for in vitro activity against OVCAR-3 Ovary cell lines (Human tumor cells ). It counts as functional, cell-based. In a few lines:
as §2

Another test concerns OVCAR-8. Briefly: Compound was evaluated for in vitro activity against OVCAR-8 Ovary cell lines (Human tumor cells ). It counts as functional, cell-based. In a few lines:
as §1

Another test has as its system OVCAR-4. Kind of test: Compound was evaluated for in vitro activity against OVCAR-4 Ovary cell lines (Human tumor cells ). The test is classed as functional, cell-based. In a few lines: as §1
The next test concerns OVCAR-5. Kind of test: Compound was evaluated for in vitro activity against OVCAR-5 Ovary cell lines (Human tumor cells ). The test is classed as functional, cell-based. The method in brief:
as §1

In another test the test system is NCI-H23. Kind of test: Compound was evaluated for in vitro activity against NCI-H23 lung cancer cell lines (Human tumor cells ). The test is classed as functional, cell-based. In a few lines:
as §1

For the next test, the system named is PC-3. Briefly: Compound was evaluated for in vitro activity against PC-3 prostate cell lines (Human tumor cells ). It counts as functional, cell-based. The method in brief:
as §1

The next test deals with RXF 393. Kind of test: Compound was evaluated for in vitro activity against RXF-393 kidney cell lines (Human tumor cells ). It counts as functional, cell-based. The method in brief:
as §1

Another test concerns RPMI-8226. Kind of test: Compound was evaluated for in vitro activity against RPMI-8226 leukemia cell lines (Human tumor cells ). The test is classed as functional, cell-based. In a few lines:
as §1

The next test deals with SF-268. Kind of test: Compound was evaluated for in vitro activity against SF-268 CNS cell lines (Human tumor cells ). It counts as functional, cell-based. The method in brief: as §1
The subject of the next test is SF-295. Briefly: Compound was evaluated for in vitro activity against SF-295 CNS cell lines (Human tumor cells ). It counts as functional, cell-based. The method in brief: as §1
In the next test the test system is SNB-. Briefly: Compound was evaluated for in vitro activity against […] CNS cell lines (Human tumor cells ). The test is classed as functional, cell-based. The method in brief:
as §1

The subject of the next test is SR. Kind of test: Compound was evaluated for in vitro activity against SR leukemia cell lines (Human tumor cells ). It counts as functional, cell-based. In a few lines:
as §1

For a further test, the system named is SK-MEL-2. Kind of test: Compound was evaluated for in vitro activity against SK-MEL-2 Melanoma cell lines (Human tumor cells ). It counts as functional, cell-based. The method in brief:
as §1

A short description of test [1]: Compound was tested for in vitro antitumor activity, using SCC25 human head and neck squamous carcinoma cells. It counts as functional. The note with it: SCC-25. The method in brief:
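Clonogenic assay: SCC25 cells exposed to graded drug concentrations for 72 h at 37 °C, 5% CO2, in DMEM with 10% FBS and hydrocortisone ([…]). Then replated as single cells at drug-dependent densities and grown in drug-free medium 10-14 days. Colonies stained with crystal violet; only colonies of ≥50 cells scored. IC50 is mean ± SD of ≥3 assays on different days.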

Another test has as its system SK-MEL-5. Kind of test: Compound was evaluated for in vitro activity against SK-MEL-5 Melanoma cell lines (Human tumor cells ). The test is classed as functional, cell-based. The method in brief: as §1
The next test deals with TK-10. Briefly: Compound was evaluated for in vitro activity against TK-10 kidney cell lines (Human tumor cells ). It counts as functional, cell-based. In a few lines: as §1
The subject of a further test is T47D. Briefly: Compound was evaluated for in vitro activity against T-47D breast cancer cell lines (Human tumor cells ). It counts as functional, cell-based. The method in brief: as §1
The test system of another test is UACC-257. Briefly: Compound was evaluated for in vitro activity against UACC-257 Melanoma cell lines (Human tumor cells ). The test is classed as functional, cell-based. In a few lines:
as §1

The next test has as its system U-251. Briefly: Compound was evaluated for in vitro activity against U251 CNS cell lines (Human tumor cells ). The test is classed as functional, cell-based. In a few lines:
as §1

The test system of another test is NCI-H522. Kind of test: Compound was evaluated for in vitro activity against NCI-H522 lung cancer cell lines (Human tumor cells ). The test is classed as functional, cell-based. The method in brief:
as §1

The subject of another test is SF-539. Kind of test: Compound was evaluated for in vitro activity against SF-539 CNS cell lines (Human tumor cells ). The test is classed as functional, cell-based. In a few lines:
as §2

The test system of a further test is MOLT-4. Briefly: Compound was evaluated for in vitro activity against MOLT-4 leukemia cell lines (Human tumor cells ). The test is classed as functional, cell-based. In a few lines: as §1
The test system of another test is UACC-62. Kind of test: Compound was evaluated for in vitro activity against UACC-62 Melanoma cell lines (Human tumor cells ). The test is classed as functional, cell-based. The method in brief:
as §1

Turning to `Nc1nc(N)c2nc(CNc3ccc(C(=O)NC(CCCNC(=O)c4ccccc4C(=O)O)C(=O)O)cc3)cnc2n1` (stereo unspecified), the IC50 – broadly, the concentration that gives 50% inhibition – is 0.5 nM in the test on 786-0; above 1000 nM with A498; 0.81 nM in the test with ACHN; 0.57 nM in the test on A549; above 1000 nM in the test on BT-549; 1.5 nM in the test with CCRF-CEM. Also, the IC50 in the test on HCT-15 was 0.6 nM; in the test on HCT-116, 0.18 nM; with HOP-92, 7.5 nM; in the test on HCC 2998, 1.3 nM; in the test with HL-60 it was 0.41 nM; in the test on Hs-578T, above 100 nM. In addition, the IC50 with KM12 is 2.2 nM; in the test with K562, 0.3 nM; in the test with IGROV-1 it was above 100 nM; with M14 it was above 100 nM; in the test on LOX IMVI, 0.23 nM; in the test on MDA-MB-435, 3.1 nM. Moreover, the IC50 was 0.43 nM in the test on NCI-H460; above 100 nM in the test with NCI-H226; 46 nM in the test with OVCAR-3; 0.53 nM in the test on OVCAR-8; above 100 nM in the test with OVCAR-4; 1 nM in the test on OVCAR-5. Moreover, the IC50 in the test with NCI-H23 was 2.6 nM; in the test with PC-3, above 100 nM; in the test with RXF 393, 8.6 nM; in the test on RPMI-8226 it was above 100 nM; in the test with SF-268 it was 0.73 nM; in the test with SF-295, 0.51 nM. For the same compound, the IC50 with SNB- was above 100 nM; with SR it was 0.42 nM; in the test with SK-MEL-2 it was above 100 nM; in test [1] it was 1.8 nM; with SK-MEL-5 it was 4.7 nM; with TK-10 it was 9.6 nM. Further, the IC50 in the test on T47D is above 1000 nM; with UACC-257, 25 nM; with U-251, 5.2 nM; in the test on NCI-H522, 6.5 nM; in the test with SF-539 it was 2.3 nM; with MOLT-4, 5.2 nM. For the same compound, the midpoint of inhibition in the test on UACC-62, the IC50, lay at 0.56 nM. Moreover, the affinity on Dihydrofolate reductase, expressed as Ki, was 0.00035 nM.
`Nc1nc(N)c2cc(CNc3ccc(C(=O)NC(CCCNC(=O)c4ccccc4C(=O)O)C(=O)O)cc3)cnc2n1` (stereo unspecified): the Ki – broadly, a measure of affinity in units of concentration, obtained from inhibition or displacement – at Dihydrofolate reductase came out at 0.00041 nM. For the same compound, the IC50 in [1] came to 1.8 nM.
